# Source: PubChem (several laboratories)
# Compounds with a hit are over-represented: about 1.9% of the library has one in this group of screens.
# MC4R ag barr – MC4R agonists recruiting beta-arrestin, primary screen, cell-based, luminescence, agonist arm of biased-ligand search | U2OS MC4R beta-arrestin complementation; percent of melanotan II response, DMSO zero | activation, % at 8.9 µM | 360,000 tested, 0.98% active;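 active = activation above a per-plate cutoff, the mean activation of sample wells on that plate plus 3 SD, cut at about 8% in these data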
# Target sequence (P32245 whole entry, looked up): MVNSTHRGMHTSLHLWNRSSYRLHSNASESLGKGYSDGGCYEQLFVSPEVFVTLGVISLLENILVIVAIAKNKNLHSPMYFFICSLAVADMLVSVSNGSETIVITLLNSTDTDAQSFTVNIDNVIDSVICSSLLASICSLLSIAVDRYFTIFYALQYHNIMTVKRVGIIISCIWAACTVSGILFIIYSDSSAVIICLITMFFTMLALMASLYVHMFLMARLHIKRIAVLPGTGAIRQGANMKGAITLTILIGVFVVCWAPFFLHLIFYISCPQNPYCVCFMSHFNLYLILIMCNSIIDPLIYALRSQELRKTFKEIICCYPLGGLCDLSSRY
# NTR1 agonist – agonists of human NTR1, primary screen, imaging, U2OS cells, beta-arrestin-GFP, high content. Neurotensin receptor type 1 (Homo sapiens), P30989. NTR1-U2OS beta-arrestin-GFP spot imaging, agonist mode. activation, % at 20 µM. 330,000 tested, 0.17% active. AID 493036, 2011;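 active = activation at or above 40% of the spot to cytoplasm intensity ratio, with at least 20 cells analyzed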
# TLR4-MyD88 BLA – inhibitors of TLR4-MyD88 association in cells, primary screen, cell-based, HeLa CL3-4, BLA complementation, FRET ratio | HeLa CL3-4 TLR4/MyD88 BLA complementation | inhibition, % at 8.4 µM | 200,000 tested, 0.18% active | AID 861, 2007; in the data active = inhibition above about 25%
# MC4R antag cAMP – MC4R antagonists of cAMP signaling, primary screen, cell-based, TR-FRET, antagonist arm of biased-ligand search | MC4R-expressing cells, MTII-stimulated cAMP, LANCE TR-FRET | inhibition, % at 6.5 µM | 360,000 tested, 0.48% active | AID 540295, 2011;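 active = inhibition above its plate's cutoff, the mean of tested wells on that plate plus 3 SD, cut at about 29% in these data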
#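 Assay system: human MC4R-expressing U2OS cells; reagent: Melanotan II stimulation of cells; dosing: 6.5 µM single dose; timing: compound 30 min, challenge 1 h, detection 1 h; signal: TR-FRET cAMP assay; replicates: one well per compound, no replicates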
# TLR9-MyD88 inh – inhibitors of TLR9-MyD88 association in cells, primary screen, cell-based, CHO, BLA complementation, fluorescence | CCF4 FRET ratio | inhibition, % at 4.98 µM | 340,000 tested, 0.21% active | AID 504734, 2011;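 active = inhibition above the mean over all tested compounds plus 3 SD, cut at about 21% in these data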
# NOD2-RIPK2 inh – NOD2-RIPK2 binding disruptors in cells, primary screen, fluorescence, CHO cells, BLA complementation; Receptor-interacting serine/threonine-protein kinase 2 (Homo sapiens), O43353; CCF4 ratio; inhibition, % at 4.98 µM; 360,000 tested, 0.38% active; in the data active = inhibition above about 21%
# TLR9-MyD88 cf – TLR9-MyD88 association inhibitors, retest, confirmation, cell-based, CHO, BLA complementation, fluorescence, triplicate. CCF4 FRET ratio. inhibition, % at 4.98 µM. shares compounds with TLR9-MyD88 inh. 680 tested, 51% active;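 active = mean inhibition across three repeats above about 21% taken from the earlier screen, limit read from the data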;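 also: blue over green emission ratio reports constitutive TLR9 MyD88 association via BLA complementation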
# BLA counter-1 – beta-lactamase reporter inhibitors in CHO cells, artefact control for TLR9-MyD88 binding inhibitor project, cell-based, fluorescence. inhibition, % at 4.98 µM. CHO-BLA cells, CCF4 FRET ratio, BLA reporter. 680 tested, 7% active. shares compounds with TLR9-MyD88 inh;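 active = mean inhibition above a 50% cutoff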;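 also: counterscreen of TLR9-MyD88 hits on CMV-driven BLA in CHO-K1 cells; higher means less blue over green ratio so more BLA blockade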
# TLR9 CHO tox – CHO cell viability loss – luminescence, single concentration, cytotoxicity control for TLR9-MyD88 binding inhibitor project; 680 tested, 39% active; AID 588336, 2011; inhibition, % at 4.98 µM; TLR9-MyD88 CHO cells cytotoxicity; shares compounds with TLR9-MyD88 inh; in the data active = inhibition above about 11%
# cAMP nonselect – nonselective cAMP signaling inhibitors, parental cells, counter-screen for MC4R biased antagonist project, cell-based, TR-FRET, U2OS, forskolin, triplicate; shares compounds with MC4R antag cAMP; LANCE TR-FRET; inhibition, % at 6.5 µM; 1,600 tested, 26% active; AID 602193, 2012;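 active = mean inhibition over triplicates above the low-control well mean plus 3 SD, set per campaign, cut at about 13% in these data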;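 also: signal is single emission at 671 nm which falls as cellular cAMP rises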
# MC4R antag conf – MC4R cAMP antagonists, retest, confirmation, cell-based, TR-FRET; MC4R-expressing cells, MTII-stimulated cAMP; 1,600 tested, 27% active; inhibition, % at 6.5 µM; AID 602195, 2012; shares compounds with MC4R antag cAMP; in the data active = inhibition above about 29%
# MC4R barr ag – MC4R beta-arrestin agonists, retest, confirmation, cell-based, luminescence, U2OS. U2OS MC4R beta-arrestin recruitment; scaled DMSO 0%, Melanotan II 100%. shares compounds with MC4R ag barr. activation, % at 8.9 µM. AID 602192, 2012. 2,400 tested, 31% active;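 active = mean activation across replicates above the hit cutoff set in the earlier primary screen, cut at about 8% in these data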
# MOR DOR agonist – agonists of MOR-DOR heterodimerization, counter-screen for MC4R biased agonist project, cell-based, luminescence. activation, % at 9.2 µM. 2,400 tested, 5.8% active. AID 602194, 2012. U2OS PathHunter beta-arrestin, beta-gal luminescence; percent of deltorphin B response, DMSO zero. shares compounds with MC4R ag barr;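 active = mean activation across replicates exceeds the hit threshold derived in the earlier primary screen, cut at about 18% in these data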
# NOD2 RIPK2 conf – NOD2-RIPK2 binding disruptors, retest, confirmation, fluorescence, CHO cells, BLA complementation, triplicate; shares compounds with NOD2-RIPK2 inh; inhibition, % at 4.98 µM; CCF4 FRET; 1,200 tested, 70% active;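 active = mean inhibition across replicates above a set limit taken from the earlier primary screen, cut at about 21% in these data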
# BLA counter-2 – NOD2-RIPK2 counterscreen BLA reporter activity; shares compounds with NOD2-RIPK2 inh; CHO BLA reporter, CCF4 FRET ratio; inhibition, % at 4.98 µM; 1,200 tested, 57% active;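 active = mean inhibition above the low-control mean inhibition plus three low-control SD, cut at about 11% in these data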
# Numbers stand for hits; . = inactive; / = no result shown.
SMILES,MC4R ag barr,NTR1 agonist,TLR4-MyD88 BLA,MC4R antag cAMP,TLR9-MyD88 inh,NOD2-RIPK2 inh,TLR9-MyD88 cf,BLA counter-1,TLR9 CHO tox,cAMP nonselect,MC4R antag conf,NOD2 RIPK2 conf,BLA counter-2,others
CS(=O)(=O)c1ccc(C(=O)OCC(=O)NCc2cccs2)cc1[N+](=O)[O-],.,.,/,47.1,21.6,.,29.5,.,78.3,22.4,.,/,/,
COC(=O)c1sc2ccccc2c1N,.,.,.,.,.,.,/,/,/,/,/,/,/,
CCC(O)(Cc1ccccn1)Cc1ccccn1,.,/,/,.,.,.,/,/,/,/,/,/,/,
CCOC(=O)c1sc(-c2ccc(C(F)(F)F)cc2)nc1O,.,.,/,.,28,25,.,.,.,/,/,65,67,
O=C(COC(=O)/C=C/c1ccc(S(=O)(=O)N2CCOCC2)cc1)NC1CCCCCCC1,.,.,.,.,.,.,/,/,/,/,/,/,/,
N#C/C(=C\c1ccc(Sc2ccc(Cl)cc2)o1)c1nc2ccccc2[nH]1,.,/,.,.,34,34,.,.,.,/,/,39,43,
CCc1ccc(N2C(=O)CN(Cc3sccc3C)C2=S)cc1,.,.,.,.,.,.,/,/,/,/,/,/,/,
Cc1ccc(C2C=C(c3ccccc3)Nc3ncnn32)cc1 (stereo not drawn),.,.,/,.,37,48,.,.,.,/,/,.,18,
O=C(NNC(=O)c1ccc(Cn2cccn2)o1)NC12CC3CC(CC(C3)C1)C2,.,.,/,.,.,.,/,/,/,/,/,/,/,
CCN(C[C@H]1N[C@@](CC)(C(=O)OC)[C@H]2C(=O)N(Cc3ccccc3)C(=O)[C@@H]12)C(=O)c1ccc(C(C)(C)C)cc1,.,.,/,41.3,45.3,.,.,.,52.0,.,.,/,/,
CCc1c2c(nc3ccc(OC(=O)N4CCC(N5CCCCC5)CC4)cc13)-c1cc3c(c(=O)n1C2)COC(=O)[C@]3(O)CC,.,.,/,.,.,.,/,/,/,/,/,/,/,
COc1ccc(-c2nnc3sc(COc4ccccc4)nn23)cc1,.,.,.,.,.,.,/,/,/,/,/,/,/,
CCn1c(Cl)c(C=O)s/c1=N\S(=O)(=O)c1ccccc1,.,.,/,.,48.3,93.5,52.5,.,96.2,/,/,97.9,38.3,
O=C1C=CC(=O)N1CCCCCCCCCCN1C(=O)C=CC1=O,.,/,/,78.0,42.3,.,55.9,.,96.0,20.5,49.2,/,/,
COCCNC(=O)C(c1cccnc1)N(Cc1ccc(C)cc1)C(=O)Cn1nnc2ccccc21 (stereo not drawn),.,.,.,.,.,.,/,/,/,/,/,/,/,
Cc1cccc(N2C(=O)c3cccc4c(N)ccc(c34)C2=O)c1,.,.,/,.,32,35,.,.,.,/,/,37,44,
CCOC(=O)COc1ccccc1/C=C\[N+](=O)[O-],.,/,.,29.4,33.1,86.8,47.1,.,95.7,37.1,43.7,/,/,
CCOC(Cn1c(SCC(=O)Nc2cc(C)on2)nc2ccccc2c1=O)OCC,.,.,/,.,.,.,/,/,/,/,/,/,/,
Cc1cc(O)c(C(=O)/C=C/c2cccc([N+](=O)[O-])c2)c(=O)o1,.,.,/,.,.,.,/,/,/,/,/,/,/,
COc1ccccc1N(C(C)=O)C1=C(Cl)C(=O)c2ccccc2C1=O,.,/,/,98.0,65.2,89.6,86.2,.,102.0,49.6,.,95.8,50.8,
O=C(Sc1cccc2cccnc12)c1ccccc1Br,.,.,/,.,24,39,22,.,98,/,/,41,17,
O=C(CN1CCCC1)N/N=C/c1ccc(-c2cccc(Cl)c2)o1,.,.,.,.,.,.,/,/,/,/,/,/,/,
CCc1ccc(/C=C2/C(=O)N(c3ccccc3)C(=S)N2CC(=O)OC)s1,10.3,.,.,.,29.0,.,.,.,.,/,/,/,/,MC4R barr ag=.;MOR DOR agonist=.
CC(=O)Oc1ccc(-c2cc3c(OC(C)=O)cc(OC(C)=O)cc3oc2=O)cc1,.,.,/,.,37,41,23,.,.,/,/,53,57,
O=S(=O)(Nc1cc(C(F)(F)F)ccc1N1CCOCC1)c1ccccc1,.,.,/,.,.,.,/,/,/,/,/,/,/,
O=c1nc2c(O)cccn2c2c1c(=O)[nH]c1ccccc12,.,/,.,.,22,29,.,.,.,/,/,33,27,
